Experimental data reported in ChEMBL document CHEMBL1156405, “A new biologically active malyngamide from a New Zealand collection of the sea hare Bursatella leachii” (J Nat Prod, 2002).
The source made the active and inactive calls. The rule behind the calls is not given here.

Assays:
[1] = system: Trichophyton mentagrophytes; experiment: Antimicrobial activity against Trichophyton mentagrophytes at 120 ug/disk; format: functional
Summary of the method: (§1)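 Disk diffusion assay with 120 µg loaded per disk. The read-out was the excess radius of the zone around the disk, in mm.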

[2] = system: Bacillus subtilis; experiment: Antimicrobial activity against Bacillus subtilis at 120 ug/disk; format: functional; summary of the method: as §1
[3] = system: P388; experiment: Cytotoxicity against mouse P388 cells; format: functional, cell-based
[4] = Cytotoxicity against BSC1 cells assessed as radius zone size at 120 ug/disk; format: cell-based; conditions: chlorocebus aethiops, bsc-1; summary of the method: as §1
[5] = system: Candida albicans; experiment: Antimicrobial activity against Candida albicans at 120 ug/disk; format: functional, organism-based
[6] = system: Escherichia coli; experiment: Antimicrobial activity against Escherichia coli at 120 ug/disk; format: functional, organism-based
[7] = system: HL-60; experiment: Antiproliferative activity against human HL60 cells after 2 days; format: functional, cell-based; conditions: HL-60, 48 h
[8] = system: Mycobacterium tuberculosis; experiment: Antimicrobial activity against Mycobacterium tuberculosis at 6.25 ug/mL; format: functional

Row | Structure (SMILES) | zone of inhibition at 120 µg/disc ([1]; read-out: IZ) | zone of inhibition at 120 µg/disc ([2]; read-out: IZ) | IC50 [3] | Activity [4] | Activity [5] | Activity [6] | Activity [1] | Activity [2] | IC50 [7] | inhibition at 6.25 µg/mL [8]
1 | CCCCC[C@@H](C/C=C/CCC(=O)O)OC | 3 mm | 2 mm | > 100 µM | > 4.5 mm |  |  |  |  |  | 
2 | CCCCC[C@@H](C/C=C/CCC(=O)NC/C(=C/Cl)[C@H]1C(=O)C(C)(C)C(=O)[C@@H](C)[C@@]1(C)O)OC [MALYNGAMIDE S] |  |  | 29 µM | > 4.5 mm | inactive | inactive | inactive | inactive | 6 µM | 0%
